Measurements taken from ChEMBL document CHEMBL1153848, “Design and synthesis of azolopyrimidoquinolines, pyrimidoquinazolines as anti-oxidant, anti-inflammatory and analgesic activities” (2009).
Active and inactive are the calls of the source.

Assays:
Brain = assay: Antioxidant activity in Sprague-Dawley rat brain assessed as inhibition of lipid peroxidation; assay type: functional, tissue-based
[1] = Antioxidant activity assessed as ABTS radical scavenging activity at 2 mM; assay type: functional
In short: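 ABTS radical scavenging, read as the fall in colour absorbance after MeOH/phosphate buffer (1:1) is added. % inhibition = (A_control − A_test)/A_control × 100. The negative control uses MeOH/phosphate buffer (1:1) in place of compound, the blank omits ABTS, and ascorbic acid is the positive control.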

[2] = Antioxidant activity in Sprague-Dawley rat erythrocytes assessed as peroxyl radical-induced hemolysis after 1 hr; assay type: functional, Erythrocyte
Kidney = assay: Antioxidant activity in Sprague-Dawley rat kidney assessed as inhibition of lipid peroxidation; assay type: functional, tissue-based
Rattus norvegicus [3] = assay: Antiinflammatory activity in Sprague-Dawley rat assessed as protection against carrageenan-induced hind paw edema at 20 mg/kg, po administered 1 hr before carrageenan challenge measured after 1 hr; assay type: functional
In short: (§1)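 Adult female albino rats (150–180 g), fasted 18 h, six per group. Aqueous suspension in distilled water given orally at 20 mg/kg 1 h before subplantar injection of 0.1 mL 1% w/v carrageenan into the left hind paw. Vehicle controls got 0.5 mL water; diclofenac sodium 20 mg/kg po was the reference. Paw volume was measured by mercury plethysmometer before injection and hourly for 4 h. Inhibition = (Ec−Et)/Ec, with edema = (Vt−V0)/V0.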

Rattus norvegicus [4] = assay: Antiinflammatory activity in Sprague-Dawley rat assessed as protection against carrageenan-induced hind paw edema at 20 mg/kg, po administered 1 hr before carrageenan challenge measured after 3 hrs; assay type: functional; in short: as §1
Rattus norvegicus [5] = assay: Antiinflammatory activity in Sprague-Dawley rat assessed as protection against carrageenan-induced hind paw edema at 20 mg/kg, po administered 1 hr before carrageenan challenge measured after 2 hrs; assay type: functional; in short: as §1
Mus musculus [6] = assay: Central analgesic activity in Swiss albino mouse assessed as thermal stimuli reaction time at 20 mg/kg, po after 90 mins by hot plate method; assay type: functional
In short: (§2)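 Swiss mice of both sexes (25–30 g), six per group, on a hot plate held at 53 ± 0.5 °C. Latency was timed to hind-paw licking or jumping, with a 60 s cut-off. It was measured before dosing, then at 15, 30, 60 and 90 min after an oral aqueous suspension at 20 mg/kg. Controls were untreated; oral diclofenac sodium 20 mg/kg was the reference.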

Mus musculus [7] = assay: Peripheral analgesic activity in Swiss albino mouse assessed as protection against acetic acid-induced writhing response at 20 mg/kg, po administered 30 mins before acetic acid challenge measured after 2 hrs relative to control; assay type: functional
Mus musculus [8] = assay: Peripheral analgesic activity in Swiss albino mouse assessed as protection against acetic acid-induced writhing response at 20 mg/kg, po administered 30 mins before acetic acid challenge measured after 30 mins relative to control; assay type: functional
Mus musculus [9] = assay: Central analgesic activity in Swiss albino mouse assessed as thermal stimuli reaction time at 20 mg/kg, po after 30 mins by hot plate method; assay type: functional; in short: as §2
Mus musculus [10] = assay: Peripheral analgesic activity in Swiss albino mouse assessed as protection against acetic acid-induced writhing response at 20 mg/kg, po administered 30 mins before acetic acid challenge measured after 1 hr relative to control; assay type: functional
Mus musculus [11] = assay: Peripheral analgesic activity in Swiss albino mouse assessed as protection against acetic acid-induced writhing response at 20 mg/kg, po administered 30 mins before acetic acid challenge measured after 3 hrs relative to control; assay type: functional
Mus musculus [12] = assay: Central analgesic activity in Swiss albino mouse assessed as thermal stimuli reaction time at 20 mg/kg, po after 60 mins by hot plate method; assay type: functional; in short: as §2

Row | SMILES | Activity (Brain) | inhibition [1] | Activity [2] | Activity (Kidney) | Activity (Rattus norvegicus [3]) | Activity (Rattus norvegicus [4]) | Activity (Rattus norvegicus [5]) | Activity (Mus musculus [6]) | Activity (Mus musculus [7]) | Activity (Mus musculus [8]) | Activity (Mus musculus [9]) | Activity (Mus musculus [10]) | Activity (Mus musculus [11]) | Activity (Mus musculus [12])
1 | COc1ccc(C2NOc3c2sc2nc4nc5c(c(-c6ccc(Cl)cc6)c4c(=O)n32)CCC/C5=C/c2ccc(Cl)cc2)cc1 (stereo unspecified) | Active | 24.1% | 7.27% | Active | – | – | – | – | – | – | – | – | – | –
2 | O=c1[nH]c(=S)[nH]c2nc3c(c(-c4ccc(Cl)cc4)c12)CCC/C3=C\c1ccc(Cl)cc1 | Active | 44.4% | 8.33% | Active | – | – | – | – | – | – | – | – | – | –
3 | O=c1[nH]c(=S)[nH]c2c1C(c1ccc(Cl)cc1)C1=C(N2)/C(=C/c2ccc(Cl)cc2)CCC1 (stereo unspecified) | Active | 59.3% | 12.72% | Active | 56.3% | 40.2% | 62% | 11.67 min | 74.3% | 60.4% | 9.42 min | 69% | 47.3% | 10.41 min
4 | CSc1nc2nc3c(c(-c4ccc(Cl)cc4)c2c(=O)n1C)CCC/C3=C/c1ccc(Cl)cc1 | Active | 31.5% | 4.09% | Active | – | – | – | – | – | – | – | – | – | –
5 | O=C(CSc1nc2nc3c(c(-c4ccc(Cl)cc4)c2c(=O)[nH]1)CCC/C3=C/c1ccc(Cl)cc1)c1ccccc1 | Active | 33.3% | 6.51% | Active | – | – | – | – | – | – | – | – | – | –
6 | Nc1ccc(/C=C2/CCCc3c2nc2nc4sc5c(n4c(=O)c2c3-c2ccc(Cl)cc2)ONC5c2cccs2)cc1 (stereo unspecified) | Active | 29.6% | 4.64% | Active | – | – | – | – | – | – | – | – | – | –
7 | CSC1=Nc2nc3c(c(-c4ccc(Cl)cc4)c2C(N2CCOCC2)N1)CCC/C3=C/c1ccc(Cl)cc1 (stereo unspecified) | Active | – | – | Active | 39.2% | 37.3% | 47.1% | 11.12 min | 45.2% | 45.2% | 8.65 min | 47% | 27.8% | 10.98 min
8 | CSc1nc2nc3c(c(-c4ccc(Cl)cc4)c2c(=O)[nH]1)CCC/C3=C/c1ccc(Cl)cc1 | Active | 33.3% | 4.24% | Active | 50.1% | 32.4% | 56.2% | 10.67 min | 55.5% | 50.4% | 8.42 min | 52% | 37.6% | 10.41 min
9 | COc1ccc(/C=C2\CCCC3=C2Nc2[nH]c(=S)[nH]c(=O)c2C3c2ccc(OC)cc2)cc1 (stereo unspecified) | Active | 66.7% | 8.18% | Active | 59.5% | 46.5% | 62.4% | 11.88 min | 75.4% | 69% | 9.84 min | 74% | 58.2% | 11.62 min
10 | CC(=O)CSc1nc2nc3c(c(-c4ccc(Cl)cc4)c2c(=O)[nH]1)CCC/C3=C/c1ccc(Cl)cc1 | Active | 35.2% | 8.33% | Active | – | – | – | – | – | – | – | – | – | –
11 | NNc1nc2nc3c(c(-c4ccc(Cl)cc4)c2c(=O)[nH]1)CCC/C3=C/c1ccc(Cl)cc1 | Active | – | – | Active | – | – | – | – | – | – | – | – | – | –
12 | COc1ccc(NC2NC(SC)=Nc3nc4c(c(-c5ccc(Cl)cc5)c32)CCC/C4=C/c2ccc(Cl)cc2)cc1 (stereo unspecified) | Active | – | – | Active | 39.8% | 25.3% | 42.3% | 9.22 min | 49.3% | 41.5% | 8.62 min | 52% | 37.3% | 9.06 min
13 | CN(C)c1ccc(/C=c2\sc3nc4nc5c(c(-c6ccc(Cl)cc6)c4c(=O)n3c2=O)CCC/C5=C/c2ccc(Cl)cc2)cc1 | Active | 37% | 7.27% | Active | – | – | – | – | – | – | – | – | – | –
